Most compounds without a hit are left out; they make up all but 4% or so of the library.
ABHD5-PLIN5 inh: ABHD5-PLIN5 interaction inhibitors, primary screen, cell lysate, split luciferase complementation, luminescence | inhibition, % at 4 µM | AID 602281, 2012 | 360,000 compounds, 0.78% hits | Perilipin-5 (Homo sapiens) + 1-acylglycerol-3-phosphate O-acyltransferase ABHD5 (Homo … | Split G. princeps luciferase complementation, 4 h;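 active means inhibition above the mean inhibition across every tested compound plus 3 SD, cut at about 22% in these data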;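 further: 0% = DMSO only wells and the 100% control is not disclosed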
Target sequence (Q00G26 whole entry, looked up): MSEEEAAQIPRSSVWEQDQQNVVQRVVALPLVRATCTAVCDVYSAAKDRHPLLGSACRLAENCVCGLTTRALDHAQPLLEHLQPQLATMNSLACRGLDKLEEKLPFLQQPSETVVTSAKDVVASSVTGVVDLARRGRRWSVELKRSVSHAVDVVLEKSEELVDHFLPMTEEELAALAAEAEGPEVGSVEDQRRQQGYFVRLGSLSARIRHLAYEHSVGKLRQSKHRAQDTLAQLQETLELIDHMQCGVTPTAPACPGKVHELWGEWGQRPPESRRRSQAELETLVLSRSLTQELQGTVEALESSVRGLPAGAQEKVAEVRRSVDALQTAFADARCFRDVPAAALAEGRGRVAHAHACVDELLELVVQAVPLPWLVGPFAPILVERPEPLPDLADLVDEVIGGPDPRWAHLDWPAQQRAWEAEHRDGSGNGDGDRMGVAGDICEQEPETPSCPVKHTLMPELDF
Target sequence (Q8WTS1 whole entry, looked up): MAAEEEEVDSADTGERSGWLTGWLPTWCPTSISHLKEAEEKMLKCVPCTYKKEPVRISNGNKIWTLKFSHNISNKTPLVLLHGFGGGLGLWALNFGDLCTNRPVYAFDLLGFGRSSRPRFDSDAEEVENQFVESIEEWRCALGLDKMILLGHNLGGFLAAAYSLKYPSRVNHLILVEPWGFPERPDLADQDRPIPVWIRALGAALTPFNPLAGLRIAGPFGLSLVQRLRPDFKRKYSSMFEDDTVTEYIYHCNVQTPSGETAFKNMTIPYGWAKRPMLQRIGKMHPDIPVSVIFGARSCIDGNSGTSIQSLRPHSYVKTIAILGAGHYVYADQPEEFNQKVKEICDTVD
Mdm2-MdmX inh: inhibitors of human Mdm2-MdmX association, primary screen, cell-based, luminescence, split luciferase, SaOS-2, uHTS; Protein Mdm4 (Homo sapiens) + E3 ubiquitin-protein ligase Mdm2 (Homo sapiens), …; SaOS-2 split-luciferase Mdm2/MdmX complementation; inhibition, % at 8 µM; 330,000 compounds, 3% hits; AID 485346, 2010;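 active means inhibition of at least 50% at 8 µM in the primary screen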
CHOP UPR activ: activators of apoptotic CHOP UPR arm, primary screen, cell-based, CHO-CHOP luciferase reporter, luminescence, uHTS; UPR activation; percent of tunicamycin response over DMSO baseline; activation, % at 10 µM; 330,000 compounds, 0.34% hits; AID 449763, 2010;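 active means at 10 µM dose, activation of 40% or more, normalized to positive control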;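 further: 100% = tunicamycin at 10 µg/mL and 0% = DMSO alone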
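System: CHO CHOP reporter cells. Amount: 500 cells per well. Buffer or medium: F12 medium, 10% FBS. Compound dosing: one dose, 10 µM in 0.5% DMSO. Incubation: 6 h compound exposure at 37 °C after overnight seeding. Technique: Steady-Glo luciferase luminescence. Benchmarks: tunicamycin and DMSO controls.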
UPR XBP1 act: activators of adaptive XBP1 UPR arm, primary screen, cell-based, CHO-XBP1 luciferase reporter, luminescence, uHTS | IRE1-XBP1 UPR activation; percent of tunicamycin response, DMSO as zero | activation, % at 20 µM | 330,000 compounds, 0.33% hits;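 active means versus positive control, 20 µM dose yields 30% or more activation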;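 further: 100% = tunicamycin at 10 µg/mL and 0% = DMSO only wells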
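Material: CHO-XBP1 cells stably carrying IRE1-XBP1-driven luciferase reporter / Amount: 1000 cells per well / Compound: 20 µM, 1% DMSO / Times: 6 h treatment, 37 °C / Detection: luciferase luminescence / Measure: % activation of reporter signal versus tunicamycin and DMSO controls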
Exocytosis inh: LAMP-1 surface exposure blockers, TALL-104 cells – cell-based, flow cytometry, MLPCN library, primary screen | TALL-104 LAMP-1 surface exposure; cells stimulated with thapsigargin and PMA | inhibition, % at 10 µM | 360,000 compounds, 0.66% hits | AID 651702, 2012;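 active means inhibition above about 55%, limit read from the data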
Mdm2-MdmX conf: Mdm2-MdmX complex disruptors, retested hits, confirmation, luminescence, single concentration; 10,000 compounds, 55% hits; inhibition, % at 8 µM; Mdm2-MdmX binding, luminescent assay; shares compounds with Mdm2-MdmX inh; in the data active means inhibition above about 40%
FLuc counter: full-length luciferase signal inhibition, confirmation, counter-screen for Mdm2/MdmX interaction inhibitor project, cell-based, single concentration, SaOS-2 | 6,200 compounds, 77% hits | AID 504607, 2011 | inhibition, % at 8 µM | shares compounds with Mdm2-MdmX inh | SaOS-2 full-length luciferase counterscreen, luminescence;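 active means mean inhibition at 8 µM reaching about 37%, which flags the compound as non-specific, limit read from the data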;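 further: p53-null SaOS-2 cells with luciferase driven by a doxycycline-inducible promoter; compound on cells about two nights before reading with doxycycline added after day one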
Active calls of the source: *.

`Cc1cc(C(=O)NCCN2CCN(c3cccc(Cl)c3)CC2)n(-c2ccccc2)n1` gave ABHD5-PLIN5 inh 3, Mdm2-MdmX inh 53*, CHOP UPR activ 2, UPR XBP1 act 1, Exocytosis inh -1, Mdm2-MdmX conf 59* and FLuc counter 62*.
COc1cccc(NC(=O)CNC(=O)[C@@H]2Cc3ccccc3CN2C(=O)OC(C)(C)C)c1 was read as ABHD5-PLIN5 inh -8, Mdm2-MdmX inh -10, CHOP UPR activ 1, UPR XBP1 act -2 and Exocytosis inh -3.
Screening CCCCn1c(-c2ccc(Cl)c(Cl)c2)nc2cc3[nH]c(=O)c(C(C)C)nc3cc21 returned ABHD5-PLIN5 inh -13, Mdm2-MdmX inh 19, CHOP UPR activ -3, UPR XBP1 act 12 and Exocytosis inh 10.
`COc1ccc(/C=C(\C#N)c2nc3ccc(C)cc3[nH]2)cc1Oc1ccc(C(F)(F)F)cc1[N+](=O)[O-]` gave ABHD5-PLIN5 inh 1, Mdm2-MdmX inh 83*, CHOP UPR activ 9, UPR XBP1 act 14, Exocytosis inh 2 and Mdm2-MdmX conf 12.
`Nc1nc(CSCCO)nc(Nc2ccccc2)n1` gave ABHD5-PLIN5 inh -5, Mdm2-MdmX inh -21, CHOP UPR activ 1, UPR XBP1 act 1 and Exocytosis inh -4.
`Cc1ccccc1Nc1nc(N2CCOCC2)nc(N2CCOCC2)n1` gave ABHD5-PLIN5 inh -6, Mdm2-MdmX inh -1, CHOP UPR activ 1, UPR XBP1 act -2 and Exocytosis inh -3.
Screening O=C(Cc1cccs1)NCc1ccc(Cl)cc1Cl returned ABHD5-PLIN5 inh 1, Mdm2-MdmX inh -88, CHOP UPR activ 1, UPR XBP1 act 0 and Exocytosis inh -6.
Cc1cccc(NC(=O)c2nc[nH]c2C(=O)Nc2cccc(C)c2)c1 was read as ABHD5-PLIN5 inh -1, Mdm2-MdmX inh 40, CHOP UPR activ 1, UPR XBP1 act 3 and Exocytosis inh 1.
`N#CCSc1nc2ccccc2c2nc3ccccc3n12` gave ABHD5-PLIN5 inh 2, Mdm2-MdmX inh 87*, CHOP UPR activ 2, UPR XBP1 act 23, Exocytosis inh -3, Mdm2-MdmX conf 63* and FLuc counter 87*.
For Cc1ccc(CNS(=O)(=O)NCc2ccccc2F)cc1 the results were ABHD5-PLIN5 inh 3, Mdm2-MdmX inh -1, CHOP UPR activ 0, UPR XBP1 act 1 and Exocytosis inh -5.
Cc1cccc(C)c1NS(=O)(=O)c1ccc(NC(=O)c2ccc(Cl)c([N+](=O)[O-])c2)cc1 was read as ABHD5-PLIN5 inh 5, Mdm2-MdmX inh 98*, CHOP UPR activ 1, UPR XBP1 act 0, Exocytosis inh -2, Mdm2-MdmX conf 69* and FLuc counter 59*.
Screening C=CCCC(=O)Nc1nc(C)c(-c2csc(Nc3cc(Cl)ccc3OC)n2)s1 returned ABHD5-PLIN5 inh -9, Mdm2-MdmX inh 29, CHOP UPR activ 2, UPR XBP1 act -2 and Exocytosis inh -3.
FC(F)(F)c1cccc(Sc2nc(-c3ccccc3)nnc2C(F)(F)F)c1 was read as ABHD5-PLIN5 inh 6, Mdm2-MdmX inh 55*, CHOP UPR activ -6, UPR XBP1 act -11, Exocytosis inh 39 and Mdm2-MdmX conf 17.
CC(C)OC(=O)CSc1nc(N)c(C#N)c(-c2cccs2)c1C#N was read as ABHD5-PLIN5 inh -3, Mdm2-MdmX inh -17, CHOP UPR activ 0, UPR XBP1 act 5 and Exocytosis inh -7.
O=C(Nc1ccc(F)cc1F)c1cccc(C(=O)Nc2ccc(F)cc2F)n1 was read as ABHD5-PLIN5 inh 1, Mdm2-MdmX inh 95*, CHOP UPR activ 17, UPR XBP1 act 16, Exocytosis inh -1, Mdm2-MdmX conf 87* and FLuc counter 50*.
CC(=O)c1c(C(C)=O)c(C)n(Cc2ccccc2)c1C was read as ABHD5-PLIN5 inh -3, Mdm2-MdmX inh 0, CHOP UPR activ -2, UPR XBP1 act -5 and Exocytosis inh -1.
`COc1ccc(N2CC(C(=O)N/N=C/c3ccc(C)cc3)CC2=O)cc1` (stereo not given) gave ABHD5-PLIN5 inh 0, Mdm2-MdmX inh 52*, CHOP UPR activ -4, UPR XBP1 act 0, Exocytosis inh -1, Mdm2-MdmX conf 62* and FLuc counter 53*.
O=C(CC(Nc1ccccc1)c1ccc(F)cc1)c1ccccc1 (stereo not given) was read as ABHD5-PLIN5 inh -4, Mdm2-MdmX inh -12, CHOP UPR activ 5, UPR XBP1 act 1 and Exocytosis inh -5.
Screening Nc1c(C(=O)NC2CCCC2)c2nc3ccccc3nc2n1/N=C/c1cccnc1 returned ABHD5-PLIN5 inh 4, Mdm2-MdmX inh 51*, CHOP UPR activ 3, UPR XBP1 act 14, Exocytosis inh 16 and Mdm2-MdmX conf 23.
Screening Cc1c(C(=O)N/N=C/c2c(O)ccc3ccccc23)nnn1-c1nonc1N returned ABHD5-PLIN5 inh 2, Mdm2-MdmX inh 67*, CHOP UPR activ -1, UPR XBP1 act -1, Exocytosis inh -2, Mdm2-MdmX conf 81* and FLuc counter 52*.
CCc1cc2c(SCC(=O)NCC3CCCO3)ncnc2s1 (stereo not given) was read as ABHD5-PLIN5 inh -4, Mdm2-MdmX inh 12, CHOP UPR activ 0, UPR XBP1 act -2 and Exocytosis inh 1.
Screening Oc1ccccc1-c1nc(NCc2cccnc2)c2ccccc2n1 returned ABHD5-PLIN5 inh 11, Mdm2-MdmX inh 70*, CHOP UPR activ 1, UPR XBP1 act -1, Exocytosis inh 3, Mdm2-MdmX conf 49* and FLuc counter 78*.
For COC(=O)CN(c1c(C)cccc1C)S(C)(=O)=O the results were ABHD5-PLIN5 inh -3, Mdm2-MdmX inh 11, CHOP UPR activ -3, UPR XBP1 act -1 and Exocytosis inh 0.
O=C(NC1CCCCC1)C(c1ccccc1F)n1c(=O)c(-c2cc3ccccc3[nH]2)nc2ccccc21 (stereo not given) was read as ABHD5-PLIN5 inh 3 and Exocytosis inh 4.
